ChEMBL document CHEMBL4261516, “Design, synthesis and pharmacological evaluation of new 2-oxo-quinoline derivatives containing α-aminophosphonates as potential antitumor agents” (Medchemcomm, 2017)
Active and inactive are the calls of the source. No cut-off for these calls is given here.

How the values were obtained:
HepG2 [1] = assay: Induction of morphological changes in human HepG2 cells at 10 uM after 12 hrs by Hoechst 33258 staining-based fluorescent microscopic method; type: functional, cell-based
Summary of the method: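 Cells were treated on cover slips, fixed in 4% paraformaldehyde for 10 min and washed with PBS. They were stained with Hoechst 33258 for 5 min, washed again, and nuclei were examined by fluorescence microscopy (excitation 350 nm, emission 460 nm).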

HepG2 [2] = assay: Induction of apoptosis in human HepG2 cells assessed as necrotic cells at 8 uM after 24 hrs by annexin V/[…] staining-based fluorescent microscopic method (reference value: 0.28%); type: functional
HepG2 [3] = assay: Induction of apoptosis in human HepG2 cells assessed as upregulation of Bax levels at 8 to 12 uM after 24 hrs by Western blot method; type: functional, cell-based
Summary of the method: (§1)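 Treated HepG2 cells were lysed on ice in 1% SDS/Tris-HCl pH 7.5 buffer with EDTA, NaCl, PMSF, leupeptin and trypsin inhibitor, then cleared at 12,000 × g for 5 min. Protein was quantified by BCA, and 40–50 µg was run on 12% SDS-PAGE and blotted to PVDF. Membranes were blocked with 5% milk, incubated with primary antibody overnight at 4 °C and HRP secondary for 1 h. Detection by chemiluminescence with densitometry.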

HepG2 [4] = assay: Cell cycle arrest in human HepG2 cells assessed as accumulation at G2 phase at 12 uM after 48 hrs by propidium iodide staining-based flow cytometric method (reference value: 19.04%); type: functional
HepG2 [5] = assay: Downregulation of CDK1 expression in human HepG2 cells after 48 hrs by Western blot method; type: functional, cell-based
HepG2 [6] = assay: Induction of apoptosis in human HepG2 cells assessed as viable cells at 8 uM after 24 hrs by annexin V/[…] staining-based fluorescent microscopic method (reference value: 91.31%); type: functional; settings: HepG2, 24 h, read-out: Activity
HepG2 [7] = assay: Cell cycle arrest in human HepG2 cells assessed as accumulation at S phase at 10 uM after 48 hrs by propidium iodide staining-based flow cytometric method (reference value: 30.49%); type: functional
HepG2 [8] = assay: Cell cycle arrest in human HepG2 cells assessed as accumulation at G1 phase at 12 uM after 48 hrs by propidium iodide staining-based flow cytometric method (reference value: 50.47%); type: functional
HepG2 [9] = assay: Cell cycle arrest in human HepG2 cells assessed as accumulation at S phase at 12 uM after 48 hrs by propidium iodide staining-based flow cytometric method (reference value: 30.49%); type: functional
HepG2 [10] = assay: Downregulation of cyclin B1 expression in human HepG2 cells after 48 hrs by Western blot method; type: functional, cell-based
HepG2 [11] = assay: Induction of apoptosis in human HepG2 cells assessed as cell budding at 10 uM after 24 hrs by acridine orange/ethidium bromide staining-based fluorescent microscopic method; type: functional
Summary of the method: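 Cells were plated at 5×10^4 cells/mL on sterile cover slips. Medium was replaced with fresh medium containing 10% FBS plus compound. After treatment, cover slips were inverted onto slides with acridine orange/ethidium bromide stain and viewed by fluorescence microscopy.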

HepG2 [12] = assay: Upregulation of p27 expression in human HepG2 cells after 48 hrs by Western blot method; type: functional, cell-based
HepG2 [13] = assay: Cell cycle arrest in human HepG2 cells assessed as accumulation at G2 phase at 10 uM after 48 hrs by propidium iodide staining-based flow cytometric method (reference value: 19.04%); type: functional
HepG2 [14] = assay: Induction of apoptosis in human HepG2 cells assessed as early apoptotic cells at 12 uM after 24 hrs by annexin V/[…] staining-based fluorescent microscopic method (reference value: 6.50%); type: functional
SK-OV-3 = assay: Cytotoxicity against human SKOV3 cells after 48 hrs by MTT assay; type: functional, cell-based; settings: SK-OV-3, 48 h
Summary of the method: (§2)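 HepG2, SK-OV-3, NCI-H460 and HL 7702 lines grown as monolayers in DMEM with 10% FBS plus penicillin/streptomycin at 37 °C, 5% CO2. Exponentially growing cells were seeded and exposed to the indicated concentrations for 48 h. MTT was then added for 4 h at 37 °C, formazan was dissolved in DMSO, and OD was read at 490 nm. Each concentration was run in triplicate wells, with three independent runs per line.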

HepG2 [15] = assay: Induction of apoptosis in human HepG2 cells assessed as necrotic cells at 12 uM after 24 hrs by annexin V/[…] staining-based fluorescent microscopic method (reference value: 0.28%); type: functional
HepG2 [16] = assay: Induction of apoptosis in human HepG2 cells assessed as viable cells at 10 uM after 24 hrs by annexin V/[…] staining-based fluorescent microscopic method (reference value: 91.31%); type: functional; settings: HepG2, 24 h, read-out: Activity
HepG2 [17] = assay: Induction of apoptosis in human HepG2 cells assessed as downregulation of Bcl-2 levels at 8 to 12 uM after 24 hrs by Western blot method; type: functional, cell-based; summary of the method: as §1
HepG2 [18] = assay: Upregulation of p53 expression in human HepG2 cells after 48 hrs by Western blot method; type: functional, cell-based
HepG2 [19] = assay: Induction of apoptosis in human HepG2 cells assessed as upregulation of reactive oxygen species generation at 10 uM by DCFH-DA/DAPI staining-based fluorescence microscopic method; type: functional, cell-based
HepG2 [20] = assay: Induction of apoptosis in human HepG2 cells assessed as late apoptotic cells at 10 uM after 24 hrs by annexin V/[…] staining-based fluorescent microscopic method (reference value: 1.91%); type: functional
HepG2 [21] = assay: Induction of apoptosis in human HepG2 cells assessed as late apoptotic cells at 12 uM after 24 hrs by annexin V/[…] staining-based fluorescent microscopic method (reference value: 1.91%); type: functional
NCI-H460 = assay: Cytotoxicity against human NCI-H460 cells after 48 hrs by MTT assay; type: functional, cell-based; settings: NCI-H460, 48 h; summary of the method: as §2
HepG2 [22] = assay: Induction of apoptosis in human HepG2 cells assessed as early apoptotic cells at 8 uM after 24 hrs by annexin V/[…] staining-based fluorescent microscopic method (reference value: 6.50%); type: functional
HepG2 [23] = assay: Induction of apoptosis in human HepG2 cells assessed as increase in intracellular calcium release at 10 uM after 24 hrs by Fluo-3 AM dye-based fluorescence microscopic method
HepG2 [24] = assay: Cell cycle arrest in human HepG2 cells assessed as accumulation at S phase at 8 uM after 48 hrs by propidium iodide staining-based flow cytometric method (reference value: 30.49%); type: functional
HepG2 [25] = assay: Cytotoxicity against human HepG2 cells after 48 hrs by MTT assay; type: functional, cell-based; settings: HepG2, 48 h; summary of the method: as §2
L02 = assay: Cytotoxicity against human HL-7702 cells after 48 hrs by MTT assay; type: cell-based; settings: L02, 48 h; summary of the method: as §2
HepG2 [26] = assay: Induction of apoptosis in human HepG2 cells assessed as upregulation of PARP levels at 8 to 12 uM after 24 hrs by Western blot method; type: functional, cell-based
HepG2 [27] = assay: Upregulation of p21 expression in human HepG2 cells after 48 hrs by Western blot method; type: functional, cell-based
HepG2 [28] = assay: Induction of apoptosis in human HepG2 cells assessed as increase in release of mitochondrial cytochrome c into cytosol at 8 to 12 uM after 24 hrs by Western blot method; type: functional, cell-based; summary of the method: as §1
HepG2 [29] = assay: Induction of apoptosis in human HepG2 cells assessed as early apoptotic cells at 10 uM after 24 hrs by annexin V/[…] staining-based fluorescent microscopic method (reference value: 6.50%); type: functional

SMILES: CCOP(=O)(Cc1ccc(/N=C/c2cc3cc(C)ccc3[nH]c2=O)cc1)OCC
- Activity (HepG2 [1]): Active
- Activity (HepG2 [2]): 2.9%
- Activity (HepG2 [3]): Active
- Activity (HepG2 [4]): 46.77%
- Activity (HepG2 [5]): Dose-dependent effect
- viability at 8 µM (HepG2 [6]): 62.5%
- Activity (HepG2 [7]): 29.16%
- Activity (HepG2 [8]): 25.75%
- Activity (HepG2 [9]): 27.49%
- Activity (HepG2 [10]): Dose-dependent effect
- Activity (HepG2 [11]): Active
- Activity (HepG2 [12]): Dose-dependent effect
- Activity (HepG2 [13]): 36.92%
- Activity (HepG2 [14]): 43.07%
- IC50 (SK-OV-3): 34.8 µM
- Activity (HepG2 [15]): 0.57%
- viability at 10 µM (HepG2 [16]): 56.3%
- Activity (HepG2 [17]): Active
- Activity (HepG2 [18]): Dose-dependent effect
- Activity (HepG2 [19]): Active
- Activity (HepG2 [20]): 9.24%
- Activity (HepG2 [21]): 11.83%
- IC50 (NCI-H460): 39 µM
- Activity (HepG2 [22]): 19.08%
- Activity (HepG2 [23]): Active
- Activity (HepG2 [24]): 30.01%
- IC50 (HepG2 [25]): 9.99 µM
- IC50 (L02): > 100 µM
- Activity (HepG2 [26]): Active
- Activity (HepG2 [27]): Dose-dependent effect
- Activity (HepG2 [28]): Active
- Activity (HepG2 [29]): 34.38%
